Data published in ChEMBL document CHEMBL4041508, “Synthesis and biological evaluation of chemical tools for the study of Dolichol Linked Oligosaccharide Diphosphatase (DLODP)” (Eur J Med Chem, 2017).
pIC50: −log10 of the molar value. Active and inactive are the calls of the source. No cut-off for these calls is given here.

Legend:
Homo sapiens [1] = organism: Homo sapiens; experiment: Inhibition of DLODP in human HepG2 microsomal membrane assessed as reduction in [3H]OSP production at 50 mM using Glc3-0[3H]Man9-5GlcNAc2-PP-dolichol as substrate at pH 5.5 measured after 20 to 60 mins by scintillation counting; type: cell membranes
[2] = Inhibition of DLODP in human HepG2 microsomal membrane assessed as reduction in [3H]OSP production using Glc3-0[3H]Man9-5GlcNAc2-PP-dolichol as substrate at pH 5.5 measured after 20 to 60 mins by scintillation counting; type: cell membranes
Homo sapiens [3] = organism: Homo sapiens; experiment: Inhibition of DLODP in human HepG2 microsomal membrane assessed as reduction in [3H]OSP production at 3 mM using Glc3-0[3H]Man9-5GlcNAc2-PP-dolichol as substrate at pH 5.5 measured after 20 to 60 mins by scintillation counting; type: cell membranes
Homo sapiens [4] = organism: Homo sapiens; experiment: Inhibition of DLODP in human HepG2 microsomes assessed as reduction in OSP production at higher concentration using Glc3-0[3H]Man9-5GlcNAc2-PP-dolichol as substrate measured after 20 to 60 mins by scintillation counting
Outline: (§1)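 Cells grown in RPMI 1640 with 10% fetal calf serum and 1% penicillin/streptomycin, plus 1% non-essential amino acids for Caco-2 TC7, for 8 days before total membrane preparation. Assay uses 20 µg membrane protein in standard mix (100 mM MES pH 5.5, 1 mM CoCl2, 0.1% NP-40) with added inhibitor, 37 °C. Radioactivity in OSP and neutral oligosaccharides separated by ion exchange, counted by scintillation.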

Homo sapiens [5] = organism: Homo sapiens; experiment: Inhibition of DLODP in human Caco2 microsomes assessed as reduction in neutral oligosaccharide production at low concentration using Glc3-0[3H]Man9-5GlcNAc2-PP-dolichol as substrate measured after 20 to 60 mins by scintillation counting; outline: as §1
Homo sapiens [6] = organism: Homo sapiens; experiment: Inhibition of DLODP in human Caco2 microsomes assessed as reduction in OSP production at higher concentration using Glc3-0[3H]Man9-5GlcNAc2-PP-dolichol as substrate measured after 20 to 60 mins by scintillation counting; outline: as §1
Homo sapiens [7] = organism: Homo sapiens; experiment: Inhibition of DLODP in human HepG2 microsomes assessed as reduction in neutral oligosaccharide production at low concentration using Glc3-0[3H]Man9-5GlcNAc2-PP-dolichol as substrate measured after 20 to 60 mins by scintillation counting; outline: as §1

Row | Compound | inhibition (Homo sapiens [1]) | pIC50 [2] | also measured
1 | CC(=O)N[C@@H]1[C@@H](O)[C@H](O[C@@H]2O[C@H](CO)[C@@H](O)[C@H](O)[C@H]2NC(C)=O)[C@@H](CO)O[C@@H]1O | < 10% |  | 
2 | O=[N+]([O-])c1ccc(OP(=O)(O)O)cc1 [p-NITROPHENYLPHOSPHATE] |  | 2.38 | 
3 | CC(C)O | Active |  | 
4 | CCCOP(=O)(O)O |  |  | inhibition (Homo sapiens [3]): inactive
5 | CC(=O)N[C@@H]1[C@@H](O)[C@H](O[C@@H]2O[C@H](CO)[C@H](O)[C@H](O)[C@H]2O)[C@@H](CO)O[C@@H]1O | inactive |  | 
6 | CO[C@@H]1O[C@H](CO)[C@@H](O)[C@H](O)[C@@H]1O | 10% |  | 
7 | O=P(O)(O)CP(=O)(O)O |  |  | inhibition (Homo sapiens [3]): inactive
8 | OC[C@H]1OC(O)[C@@H](O)[C@@H](O)[C@@H]1O (stereo not given in full) | inactive |  | 
9 | CC(C)=CCC[C@H](C)CCOP(=O)(O)CP(=O)(O)O |  | 3.15 | 
10 | CC(=O)N[C@@H]1[C@@H](O)[C@H](O)[C@@H](CO)O[C@@H]1O | inactive |  | 
11 | O=[N+]([O-])c1ccc(OP(=O)(O)Oc2ccc([N+](=O)[O-])cc2)cc1 |  | 2.92 | 
12 | CC(=O)N[C@H]1[C@@H](OP(=O)(O)O)O[C@H](CO)[C@@H](O)[C@@H]1O |  | < 2.52 | inhibition (Homo sapiens [4]): Active; inhibition (Homo sapiens [5]): Active; inhibition (Homo sapiens [6]): Active; inhibition (Homo sapiens [7]): Active
13 | CO[C@H]1O[C@H](CO)[C@@H](O)[C@H](O)[C@@H]1O | inactive |  | 
14 | CC(=O)N[C@H]1[C@@H](O[P@@](=O)(O)O[P@@](=O)(O)OC[C@H]2O[C@@H](n3ccc(=O)[nH]c3=O)[C@H](O)[C@@H]2O)O[C@H](CO)[C@@H](O)[C@@H]1O |  |  | inhibition (Homo sapiens [3]): inactive
15 | CC(=O)N[C@@H]1[C@@H](O)[C@H](O[C@@H]2O[C@H](CO)[C@@H](O)[C@H](O)[C@@H]2O)[C@@H](CO)O[C@@H]1O | 30% |  | 
16 | CC(C)=CCC/C(C)=C/CC/C(C)=C/CC/C(C)=C/CC/C(C)=C/CC/C(C)=C/CC/C(C)=C/CC/C(C)=C/CC/C(C)=C/COP(=O)(O)OP(=O)(O)O |  | 5.33 | 
